According to ChEMBL document CHEMBL1811864 (Bioorg Med Chem, 2011):
Blank lines part the entries; values can stand above or below the molecule they belong to.

Columns and labels:
[1] = system: Escherichia coli DH5[alpha]; experiment: Agonist activity at Escherichia coli DH5alpha (pJN105L + pSC11) LasR at 10 uM after 8 hrs by beta-galactosidase reporter gene assay relative to OdDHL; assay type: functional
[2] = Agonist activity at Escherichia coli DH5alpha (pJN105L + pSC11) LasR after 8 hrs by beta-galactosidase reporter gene assay relative to OdDHL; assay type: functional, Escherichia coli DH5[alpha]
[3] = molecular target: T1, Transcriptional activator protein LuxR (Aliivibrio fischeri) (UniProt P12746); experiment: Antagonist activity at Vibrio fischeri ESI 114 (delta-LuxI) LuxR assessed as inhibition of […]-induced quorum sensing activation at 10 uM after 8 hrs by […] relative to untreated control; assay type: functional
T1 sequence (whole entry): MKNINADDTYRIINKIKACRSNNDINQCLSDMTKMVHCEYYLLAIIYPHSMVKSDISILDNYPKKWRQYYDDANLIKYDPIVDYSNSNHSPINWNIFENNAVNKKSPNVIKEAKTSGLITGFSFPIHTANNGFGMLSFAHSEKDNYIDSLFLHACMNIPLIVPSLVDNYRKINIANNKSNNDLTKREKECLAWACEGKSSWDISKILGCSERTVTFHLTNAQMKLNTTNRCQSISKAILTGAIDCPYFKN

[4] = molecular target: T1, Transcriptional activator protein LuxR (Aliivibrio fischeri); experiment: Agonist activity at Vibrio fischeri ESI 114 (delta-LuxI) LuxR at 10 uM after 8 hrs by […] relative to […]; assay type: functional
Procedure, shortened: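 V. fischeri ESI 114 lacking LuxI synthase but keeping its native lux operon; LuxR activity read as luminescence. Compounds were screened at 10 µM alone, without native AHL. Signal was normalized to the native-ligand positive control.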

[5] = molecular target: T2, Transcriptional activator protein TraR (Agrobacterium tumefaciens) (UniProt P33905); experiment: Antagonist activity at Agrobacterium tumefaciens WCF (pCF372) TraR assessed as inhibition of […]-induced quorum sensing activation at 10 uM after 8 hrs by beta-galactosidase reporter gene assay relative to untreated control; assay type: functional
T2 sequence (whole entry): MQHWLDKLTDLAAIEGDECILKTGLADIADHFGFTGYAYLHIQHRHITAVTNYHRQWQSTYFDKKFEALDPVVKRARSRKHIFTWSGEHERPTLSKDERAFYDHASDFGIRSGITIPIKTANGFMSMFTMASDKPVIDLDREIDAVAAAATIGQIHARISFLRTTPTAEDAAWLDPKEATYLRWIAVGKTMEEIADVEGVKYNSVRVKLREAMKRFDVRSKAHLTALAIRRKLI

[6] = molecular target: T2, Transcriptional activator protein TraR (Agrobacterium tumefaciens); experiment: Agonist activity at Agrobacterium tumefaciens WCF (pCF372) TraR at 10 uM after 8 hrs by beta-galactosidase reporter gene assay relative to […]; assay type: functional
[7] = system: Pseudomonas aeruginosa; experiment: Growth inhibition of Pseudomonas aeruginosa PAO1 MW1 (pUM15) at 10 uM after 4 to 16 hrs; assay type: organism-based; conditions: in vivo
Procedure, shortened: (§1)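 Bacterial growth was monitored over the reporter gene assay time course (4–16 h) with compounds at 10 µM.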

[8] = system: Escherichia coli; experiment: Growth inhibition of Escherichia coli DH5alpha (pJN105L + pSC11) at 10 uM after 4 to 16 hrs; assay type: organism-based, DH5[alpha]; conditions: in vivo; procedure, shortened: as §1
[9] = system: Aliivibrio fischeri; experiment: Growth inhibition of Vibrio fischeri ESI 114 (delta-LuxI) at 10 uM after 4 to 16 hrs; assay type: organism-based; conditions: in vivo; procedure, shortened: as §1
[10] = system: Agrobacterium tumefaciens; experiment: Growth inhibition of Agrobacterium tumefaciens WCF (pCF372) at 10 uM after 4 to 16 hrs; assay type: organism-based; conditions: in vivo; procedure, shortened: as §1
[11] = molecular target: T3, Transcriptional activator protein LasR (Pseudomonas aeruginosa (strain ATCC 15692 / PAO1 / 1C / PRS 101 / LMG12228), UniProt P25084); experiment: Agonist activity at Pseudomonas aeruginosa PAO1 MW1 (pUM15) LasR after 8 hrs by YFP fluorescence reporter gene assay relative to OdDHL
T3 sequence (P25084 whole entry): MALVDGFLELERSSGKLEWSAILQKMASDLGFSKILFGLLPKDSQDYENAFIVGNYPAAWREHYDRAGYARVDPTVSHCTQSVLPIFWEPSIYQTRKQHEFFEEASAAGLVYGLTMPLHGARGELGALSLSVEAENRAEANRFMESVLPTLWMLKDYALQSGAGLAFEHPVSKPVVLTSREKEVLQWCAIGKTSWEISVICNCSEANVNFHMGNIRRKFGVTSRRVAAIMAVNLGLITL

[12] = molecular target: T4, Transcriptional activator protein LasR (Pseudomonas aeruginosa (strain ATCC 15692 / PAO1 / 1C / PRS 101 / LMG12228)) (UniProt P25084); experiment: Agonist activity at Pseudomonas aeruginosa PAO1 MW1 (pUM15) LasR at 10 uM after 8 hrs by YFP fluorescence reporter gene assay relative to OdDHL
T4 sequence (whole entry): T3 sequence (P25084 whole entry)

[13] = molecular target: T3, Transcriptional activator protein LasR; experiment: Agonist activity at Pseudomonas aeruginosa PAO1 MW1 (pUM15) LasR assessed as quorum sensing activation after 8 hrs by […]
[14] = molecular target: T5, Transcriptional activator protein TraR (Agrobacterium tumefaciens, UniProt P33905); experiment: Antagonist activity at Agrobacterium tumefaciens WCF (pCF372) TraR assessed as inhibition of OOHL-induced quorum sensing activation after 8 hrs by beta-galactosidase reporter gene assay
T5 sequence (P33905 whole entry): T2 sequence (whole entry)

[15] = Hydrolytic stability of the compound in Luria-Bertani medium containing Pseudomonas aeruginosa PA01 MW1 (pUM15) assessed as half life by measuring YFP fluorescence; assay type: physicochemical
[16] = molecular target: T4, Transcriptional activator protein LasR (Pseudomonas aeruginosa (strain ATCC 15692 / PAO1 / 1C / PRS 101 / LMG12228)); experiment: Antagonist activity at Pseudomonas aeruginosa PAO1 MW1 (pUM15) LasR assessed as inhibition of OdDHL-induced quorum sensing activation at 10 uM after 8 hrs by […] relative to untreated control; assay type: functional
Procedure, shortened: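 P. aeruginosa PAO1 MW1 (pUM15) lacks functional LasI and carries a LasR-responsive promoter driving YFP, so fluorescence is the read-out. Compounds were tested at 10 µM. […] Background from wells with no compound or AHL was subtracted. Assays were done in triplicate.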

[17] = molecular target: T5, Transcriptional activator protein TraR; experiment: Agonist activity at Agrobacterium tumefaciens WCF (pCF372) TraR after 8 hrs by beta-galactosidase reporter gene assay relative to OOHL
[18] = molecular target: T6, Transcriptional activator protein LuxR (Aliivibrio fischeri, UniProt P12746); experiment: Antagonist activity at Vibrio fischeri ESI 114 (delta-LuxI) LuxR assessed as inhibition of OHHL-induced quorum sensing activation after 8 hrs by […]
T6 sequence (P12746 whole entry): T1 sequence (whole entry)

[19] = molecular target: T6, Transcriptional activator protein LuxR; experiment: Agonist activity at Vibrio fischeri ESI 114 (delta-LuxI) LuxR after 8 hrs by […] relative to […]; assay type: functional
[20] = system: Escherichia coli DH5[alpha]; experiment: Antagonist activity at Escherichia coli DH5alpha (pJN105L + pSC11) LasR assessed as inhibition of OdDHL-induced quorum sensing activation at 10 uM after 8 hrs by beta-galactosidase reporter gene assay relative to untreated control; assay type: functional
[21] = Antagonist activity at Escherichia coli DH5alpha (pJN105L + pSC11) LasR assessed as inhibition of OdDHL-induced quorum sensing activation after 8 hrs by beta-galactosidase reporter gene assay; assay type: functional, Escherichia coli DH5[alpha]

SMILES: CCCC(=O)CC(=O)N[C@H]1CCSC1=O
Activity [1]: 96% | EC50 [2]: 130 nM | inhibition [3]: 62% | Activity [4]: 0% | inhibition [5]: 93% | Activity [6]: 1% | Activity [7]: Non-toxic | Activity [8]: Non-toxic | Activity [9]: Non-toxic | Activity [10]: Non-toxic | EC50 [11]: 13 µM | Activity [12]: 76% | EC50 [13]: 13 µM | IC50 [14]: 3.2 µM

half-life [15]: 2.01 days
SMILES: CCCCCCCCCC(=O)CC(=O)N[C@H]1CCOC1=O

SMILES: CCCCCC(=O)CC(=O)N[C@H]1CCSC1=O
inhibition [16]: -8% | inhibition [3]: 99% | Activity [4]: 0% | Activity [6]: 50% | Activity [7]: Non-toxic | Activity [8]: Non-toxic | Activity [9]: Non-toxic | Activity [10]: Non-toxic | EC50 [17]: 20 µM | Activity [12]: 3% | IC50 [18]: 350 nM

SMILES: O=C(Cc1cccc([N+](=O)[O-])c1)N[C@H]1CCSC1=O
inhibition [16]: -7% | Activity [1]: 82% | EC50 [2]: 4100 nM | inhibition [3]: 19% | Activity [4]: 21% | inhibition [5]: 33% | Activity [6]: 1% | EC50 [19]: 11 µM | Activity [7]: Non-toxic | Activity [8]: Non-toxic | Activity [9]: Non-toxic | Activity [10]: Non-toxic | Activity [12]: 5%

SMILES: CCCCCCC(=O)N[C@H]1CCSC1=O
inhibition [16]: -8% | inhibition [20]: 78% | Activity [1]: 8% | IC50 [21]: 790 nM | inhibition [3]: 78% | Activity [4]: 0% | inhibition [5]: 78% | Activity [6]: 0% | Activity [7]: Non-toxic | Activity [8]: Non-toxic | Activity [9]: Non-toxic | Activity [10]: Non-toxic | Activity [12]: 0% | IC50 [18]: 310 nM | IC50 [14]: 10 µM

SMILES: CCCCCCCCCC(=O)CC(=O)N[C@H]1CCSC1=O
Activity [1]: 94% | EC50 [2]: 92 nM | inhibition [3]: 99% | Activity [4]: 0% | inhibition [5]: 92% | Activity [6]: 1% | half-life [15]: 3.43 days | Activity [7]: Non-toxic | Activity [8]: Non-toxic | Activity [9]: Non-toxic | Activity [10]: Non-toxic | Activity [12]: 88% | IC50 [18]: 450 nM
